Source: ChEMBL document CHEMBL1138753, “Synthesis and biological activity of analogues of the antimicrotubule agent N,beta,beta-trimethyl-L-phenylalanyl-N(1)-[(1S,2E)-3-carboxy-1-isopropylbut-2-enyl]- N(1),3-dimethyl-L-valinamide (HTI-286)” (J Med Chem, 2004)

Legend:
KB [1] = experiment: Concentration required to inhibit tumor cell growth in KB-V1 cells; format: functional, cell-based; settings: Homo sapiens
How it was run: (§1)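 Cytotoxicity was measured in paclitaxel-sensitive KB-3-1 cells and in KB-8-5 and KB-V1 cells, which express moderate and high P-glycoprotein respectively. Result is the average IC50 (nM) ± SEM; SEM is omitted where it is below 10% of the average.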

[2] = Concentration required to inhibit tumor cell growth in KB-3-1 cells; format: functional, cell-based, Homo sapiens; how it was run: as §1
KB [3] = experiment: Concentration required to inhibit tumor cell growth in KB-8-5 cells; format: functional, cell-based, Homo sapiens; how it was run: as §1
Tubulin beta-1 chain = Tubulin beta-1 chain (Homo sapiens, UniProt Q9H4B7); experiment: Percent inhibition of tubulin polymerization at 0.3 uM concentration; format: functional
Sequence of Tubulin beta-1 chain (Q9H4B7 whole entry): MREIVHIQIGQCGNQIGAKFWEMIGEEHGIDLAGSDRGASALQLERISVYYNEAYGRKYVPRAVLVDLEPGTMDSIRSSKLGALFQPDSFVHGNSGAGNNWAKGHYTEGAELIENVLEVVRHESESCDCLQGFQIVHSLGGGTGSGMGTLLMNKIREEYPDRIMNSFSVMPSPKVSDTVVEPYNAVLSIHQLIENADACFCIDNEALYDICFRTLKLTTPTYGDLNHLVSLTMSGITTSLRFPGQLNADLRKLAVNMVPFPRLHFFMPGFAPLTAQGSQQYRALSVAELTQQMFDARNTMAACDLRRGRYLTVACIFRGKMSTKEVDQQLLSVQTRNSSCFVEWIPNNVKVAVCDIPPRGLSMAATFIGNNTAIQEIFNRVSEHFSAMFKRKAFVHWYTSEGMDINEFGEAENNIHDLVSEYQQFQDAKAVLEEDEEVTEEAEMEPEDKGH

IC50 (KB [3]; kb) | SMILES | IC50 (KB [1]) | IC50 ([2]; Homo sapiens, KB 3-1) | IC50 (KB [3]; Homo sapiens, KB) | inhibition (Tubulin beta-1 chain) | IC50 ([2]; kb 3-1)
– | CN[C@H](C(=O)N[C@@H](C(=O)N(C)[C@H](/C=C(\C)C(=O)O)C(C)C)C(C)(C)C)C(C)(C)c1ccccc1 | > 3000 nM | > 3000 nM | > 3000 nM | 1% | –
– | C/C(=C\[C@H](C(C)C)N(C)C(=O)[C@@H](NC(=O)[C@@H](NCCO)C(C)(C)c1ccccc1)C(C)(C)C)C(=O)O | > 3000 nM | 183 nM | 616 nM | 90% | –
– | CN[C@H](C(=O)N[C@H](C(=O)N(C)[C@@H](/C=C(\C)C(=O)O)C(C)C)C(C)(C)C)C(C)(C)c1ccccc1 (single isomer, unassigned) | > 3000 nM | 605 nM | 1650 nM | 0% | –
– | CS[C@@H](C(=O)N[C@H](C(=O)N(C)[C@H](/C=C(\C)C(=O)O)C(C)C)C(C)(C)C)C(C)(C)c1ccccc1 | > 6000 nM | 691 nM | 1150 nM | 79% | –
– | CN[C@H](C(=O)N[C@H](C(=O)N(C)[C@H](/C=C(\C)C(N)=O)C(C)C)C(C)(C)C)C(C)(C)c1ccccc1 | > 3000 nM | 65 nM | 162 nM | 72% | –
– | CN[C@H](C(=O)N[C@H](C(=O)N(C)[C@H](/C=C(\C)C(=O)O)C(C)C)C(C)(C)C)C(C)(C)c1ccc(-c2ccccc2)cc1 | 177 nM | 3.2 nM | 6.8 nM | 86% | –
– | CN[C@H](C(=O)N[C@H](C(=O)N(C)[C@H](/C=C(\C)C(=O)N1CCN(Cc2ccccc2)CC1)C(C)C)C(C)(C)C)C(C)(C)c1ccccc1 | 366 nM | 15 nM | 22 nM | 29% | –
– | C/C(=C\[C@H](C(C)C)N(C)C(=O)[C@@H](NC(=O)[C@@H](NCC(=O)O)C(C)(C)c1ccccc1)C(C)(C)C)C(=O)O | > 3000 nM | > 3000 nM | > 3000 nM | 35% | –
– | CCC(CC)(c1ccccc1)[C@H](NC)C(=O)N[C@H](C(=O)N(C)[C@H](/C=C(\C)C(=O)O)C(C)C)C(C)(C)C | 479 nM | 8.5 nM | 18 nM | 86% | –
– | CN[C@H](C(=O)N[C@@H](Cc1ccccc1)C(=O)N(C)[C@H](/C=C(\C)C(=O)O)C(C)C)C(C)(C)c1ccccc1 | > 3000 nM | 1320 nM | 2400 nM | 40% | –
– | C/C(=C\[C@H](C(C)C)N(C)C(=O)[C@@H](NC(=O)[C@H](Cc1ccccc1)C(C)(C)c1ccccc1)C(C)(C)C)C(=O)O | > 6000 nM | 1690 nM | 2240 nM | 46% | –
– | CN[C@H](C(=O)N[C@H](C(=O)N(C)[C@H](/C=C(\C)C(=O)O)C(C)C)C(C)(C)C)C(C)(C)O | > 3000 nM | 151 nM | 293 nM | 40% | –
– | CN[C@H](C(=O)N[C@H](C(=O)N(C)[C@H](C[C@H](C)C(=O)O)C(C)C)C(C)(C)C)C(C)(C)c1ccccc1 | > 3000 nM | 48 nM | 69 nM | 74% | –
– | CN[C@H](C(=O)N[C@@H](C)C(=O)N(C)[C@H](/C=C(\C)C(=O)O)C(C)C)C(C)(C)c1ccccc1 | > 3000 nM | 381 nM | 902 nM | 8% | –
– | CCN(C(=O)[C@@H](NC(=O)[C@@H](NC)C(C)(C)c1ccccc1)C(C)(C)C)[C@H](/C=C(\C)C(=O)O)C(C)C | > 3000 nM | 109 nM | 197 nM | 11% | –
– | CN[C@H](C(=O)N[C@H](C(=O)N(C)[C@H](/C=C(\C)C(=O)O)C(C)C)C(C)(C)C)C(C)(C)Cc1ccccc1 | 219 nM | 3 nM | 6 nM | 87% | –
– | C=CC[C@H](C(=O)N[C@H](C(=O)N(C)[C@H](/C=C(\C)C(=O)O)C(C)C)C(C)(C)C)C(C)(C)c1ccccc1 | > 6000 nM | 1150 nM | 1200 nM | 63% | –
– | CN[C@H](C(=O)N[C@H](C(=O)N(C)[C@H](/C=C(\C)C(=O)O)C(C)C)C(C)(C)C)[C@@H](C)c1ccccc1 | > 3000 nM | 207 nM | 414 nM | 84% | –
– | CCCCCCCCOC(=O)/C(C)=C/[C@H](C(C)C)N(C)C(=O)[C@@H](NC(=O)[C@@H](NC)C(C)(C)c1ccccc1)C(C)(C)C | > 3000 nM | 150 nM | 1630 nM | 26% | –
– | C/C(=C\[C@H](C(C)C)N(C)C(=O)[C@@H](NC(=O)[C@@H](Cc1ccccc1)C(C)(C)c1ccccc1)C(C)(C)C)C(=O)O | > 6000 nM | 1690 nM | 2240 nM | 46% | –
– | CN[C@H](C(=O)N[C@H](C(=O)N(C)[C@H](/C=C(\C)C(=O)NCc1ccc(-c2ccccc2)cc1)C(C)C)C(C)(C)C)C(C)(C)c1ccccc1 | > 3000 nM | 667 nM | 1680 nM | 11% | –
– | CCCCCC(C)(C)[C@H](NC)C(=O)N[C@H](C(=O)N(C)[C@H](/C=C(\C)C(=O)O)C(C)C)C(C)(C)C | 513 nM | 9 nM | 19 nM | 72% | –

IC50 (KB [3]; kb) | SMILES | IC50 (KB [1]) | IC50 ([2]; Homo sapiens, KB 3-1) | IC50 (KB [3]; Homo sapiens, KB) | inhibition (Tubulin beta-1 chain) | IC50 ([2]; kb 3-1)
– | CS[C@H](C(=O)N[C@H](C(=O)N(C)[C@H](/C=C(\C)C(=O)O)C(C)C)C(C)(C)C)C(C)(C)c1ccccc1 | > 6000 nM | 691 nM | 1150 nM | 79% | –
550 nM | C/C(=C\[C@H](C(C)C)N(C)C(=O)[C@@H](NC(=O)[C@@H](N)C(C)(C)c1ccccc1)C(C)(C)C)C(=O)O (stereo in doubt; 20) [listing 1 of 2 here] | > 3000 nM | – | – | – | 427 nM
– | C/C(=C\[C@H](C(C)C)N(C)C(=O)[C@@H](NC(=O)[C@@H](N)C(C)(C)c1ccccc1)C(C)(C)C)C(=O)O (stereo in doubt; 20) [listing 2 of 2 here] | – | – | – | 95% | –
– | CNC(=O)CN[C@H](C(=O)N[C@H](C(=O)N(C)[C@H](/C=C(\C)C(=O)O)C(C)C)C(C)(C)C)C(C)(C)c1ccccc1 | > 3000 nM | > 3000 nM | > 3000 nM | 0% | –
– | C/C(=C\[C@H](C(C)C)N(C)C(=O)[C@@H](NC(=O)[C@@H](N)C(C)(C)c1ccccc1)C(C)(C)C)C(=O)O (stereo in doubt; 63) | – | – | – | 49% | –
– | CN[C@H](C(=O)N[C@H](C(=O)N(C)[C@H](/C=C(\C)C(=O)O)Cc1ccccc1)C(C)(C)C)C(C)(C)c1ccccc1 | > 3000 nM | 479 nM | 1320 nM | 44% | –
– | CCC[C@H](NC(=O)[C@@H](NC)C(C)(C)c1ccccc1)C(=O)N(C)[C@H](/C=C(\C)C(=O)O)C(C)C | 575 nM | 15 nM | 19 nM | 51% | –
– | CCN[C@H](C(=O)N[C@H](C(=O)N(C)[C@H](/C=C(\C)C(=O)O)C(C)C)C(C)(C)C)C(C)(C)c1ccccc1 | 114 nM | 1.6 nM | 2.4 nM | 96% | –
– | CN[C@H](C(=O)N(C)[C@H](C(=O)N(C)[C@H](/C=C(\C)C(=O)O)C(C)C)C(C)(C)C)C(C)(C)c1ccccc1 | > 3000 nM | > 3000 nM | > 3000 nM | 4% | –
– | CN[C@H](C(=O)N[C@H](C(=O)N(C)[C@H](/C=C(\C)C(=O)O)C(C)C)C(C)(C)C)[C@H](C)c1ccccc1 | > 3000 nM | 438 nM | 584 nM | 77% | –
– | CN[C@@H](Cc1ccccc1)C(=O)N[C@H](C(=O)N(C)[C@H](/C=C(\C)C(=O)O)C(C)C)C(C)(C)C | > 3000 nM | 603 nM | 646 nM | 66% | –
– | CO[C@H](C(=O)N[C@H](C(=O)N(C)[C@H](/C=C(\C)C(=O)O)C(C)C)C(C)(C)C)C(C)(C)c1ccccc1 | > 3000 nM | 1420 nM | 1230 nM | 54% | –
– | C/C(=C\[C@H](C(C)C)N(C)C(=O)[C@@H](NC(=O)CC(C)(C)c1ccccc1)C(C)(C)C)C(=O)O | > 3000 nM | > 3000 nM | > 3000 nM | 21% | –
– | CC[C@@H](C(=O)N[C@H](C(=O)N(C)[C@H](/C=C(\C)C(=O)O)C(C)C)C(C)(C)C)C(C)(C)c1ccccc1 | 5250 nM | 912 nM | 1200 nM | 54% | –
– | CN[C@H](C(=O)N[C@H](C(=O)N(C)[C@H](/C=C(\C)C(=O)O)C(C)C)C(C)(C)C)C1(c2ccccc2)CCCCC1 | > 3000 nM | 204 nM | 363 nM | 5% | –
– | C/C(=C\[C@H](C(C)C)N(C)C(=O)[C@@H](NC(=O)[C@@H](N1CCCC1)C(C)(C)c1ccccc1)C(C)(C)C)C(=O)O | > 3000 nM | 75 nM | 158 nM | 83% | –
– | CNCC(=O)N[C@H](C(=O)N[C@H](C(=O)N(C)[C@H](/C=C(\C)C(=O)O)C(C)C)C(C)(C)C)C(C)(C)c1ccccc1 | > 3000 nM | 1400 nM | 2120 nM | 4% | –
– | CN[C@H](C(=O)N[C@H](C(=O)N(C)[C@H](/C=C(\C)C(=O)O)C(C)C)C(C)(C)C)C(C)(C)C | > 3000 nM | 114 nM | 180 nM | 43% | –
– | CN[C@H](C(=O)N[C@H](C(=O)N(C)[C@H](/C=C(\C)C(=O)O)C(C)C)C(C)(C)C)C1(c2ccccc2)CC1 | 1660 nM | 27 nM | 57 nM | 99% | –
– | CC[C@H](NC(=O)[C@@H](NC)C(C)(C)c1ccccc1)C(=O)N(C)[C@H](/C=C(\C)C(=O)O)C(C)C | 1060 nM | 48 nM | 70 nM | 73% | –
– | C/C(=C\[C@H](C(C)C)N(C)C(=O)[C@@H](NC(=O)[C@@H](NCc1ccccc1)C(C)(C)c1ccccc1)C(C)(C)C)C(=O)O | > 3000 nM | 1790 nM | 1880 nM | 55% | –
– | CN[C@H](C(=O)N[C@H](C(=O)N(C)[C@H](/C=C(\C)C(=O)NCCc1ccccc1)C(C)C)C(C)(C)C)C(C)(C)c1ccccc1 | 1770 nM | 163 nM | 226 nM | 72% | –
